Measured values as given in ChEMBL document CHEMBL1250495, “Synthesis and antimicrobial activities of novel 1H-dibenzo[a,c]carbazoles from dehydroabietic acid” (2010).
Values after ≈ are worked out from the molar mass of the structure shown.

Tests used:
Type in all cases: functional
Escherichia coli = test: Antimicrobial activity against Escherichia coli CGMCC 1.1571 after 24 hrs by modified microdilution method; settings: CGMCC 1.1571, 24 h
Method in brief: (§1)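 Broth microdilution. Compounds were dissolved in 20% DMSO and serially diluted twofold, then mixed with an equal volume of bacteria in Martin's broth (~10^5 CFU/ml). Amikacin sulfate was the positive control and 20% DMSO the negative control. Wells were incubated at 37 °C for 24 h and scored visually for growth. MIC is the lowest concentration inhibiting growth.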

Candida albicans = test: Antimicrobial activity against Candida albicans CGMCC 2.2086 after 48 hrs by modified microdilution method; settings: CGMCC 2.2086, 48 h
Method in brief: (§2)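 Fungal MIC by modified microdilution. Twofold serial dilutions of compound in 20% DMSO were combined with an equal volume of inoculum in PD broth (~10^5 CFU/ml). Ketoconazole was the positive control and 20% DMSO the negative control. Plates were incubated 48 h at 28 °C and inspected for growth. MIC is the lowest concentration without visible growth.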

Trichophyton rubrum = test: Antimicrobial activity against Trichophyton rubrum ATCC 10218 after 48 hrs by modified microdilution method; settings: ATCC 10218, 48 h; method in brief: as §2
Bacillus subtilis = test: Antimicrobial activity against Bacillus subtilis CGMCC 1.1162 after 24 hrs by modified microdilution method; settings: CGMCC 1.1162, 24 h; method in brief: as §1
Staphylococcus aureus = test: Antimicrobial activity against Staphylococcus aureus CGMCC 1.1361 after 24 hrs by modified microdilution method; settings: CGMCC 1.1361, 24 h; method in brief: as §1
Pseudomonas fluorescens = test: Antimicrobial activity against Pseudomonas fluorescens CGMCC 1.1828 after 24 hrs by modified microdilution method; settings: CGMCC 1.1828, 24 h; method in brief: as §1
Aspergillus niger = test: Antimicrobial activity against Aspergillus niger CGMCC 3.316 after 48 hrs by modified microdilution method; settings: CGMCC 3.316, 48 h; method in brief: as §2

| SMILES | MIC (Escherichia coli) [µg/mL] | MIC (Candida albicans) [µg/mL] | MIC (Trichophyton rubrum) [µg/mL] | MIC (Bacillus subtilis) [µg/mL] | MIC (Staphylococcus aureus) [µg/mL] | MIC (Pseudomonas fluorescens) [µg/mL] | MIC (Aspergillus niger) [µg/mL] |
| --- | --- | --- | --- | --- | --- | --- | --- |
| COC(=O)[C@]1(C)CCC[C@]2(C)c3ccc(C(C)C)cc3-c3[nH]c4ccccc4c3[C@@H]12 | > 100 | > 100 | > 100 | 31.2 (≈ 77.7 µM) | 62.5 (≈ 156 µM) | 62.5 (≈ 156 µM) | > 100 |
| COC(=O)[C@]1(C)CCC[C@]2(C)c3ccc(C(C)C)cc3-c3[nH]c4ccc(C)cc4c3[C@@H]12 | > 100 | > 100 | 62.5 (≈ 150 µM) | 31.2 (≈ 75.1 µM) | 62.5 (≈ 150 µM) | 31.2 (≈ 75.1 µM) | > 100 |
| COC(=O)[C@]1(C)CCC[C@]2(C)c3ccc(C(C)C)cc3-c3[nH]c4c(C)cccc4c3[C@@H]12 | > 100 | > 100 | > 100 | > 100 | > 100 | > 100 | > 100 |
| COC(=O)[C@]1(C)CCC[C@]2(C)c3ccc(C(C)C)cc3-c3[nH]c4ccc(F)cc4c3[C@@H]12 | 15.6 (≈ 37.2 µM) | 62.5 (≈ 149 µM) | > 100 | 1.9 (≈ 4.53 µM) | 3.9 (≈ 9.3 µM) | 7.8 (≈ 18.6 µM) | > 100 |
| COC(=O)[C@]1(C)CCC[C@]2(C)c3ccc(C(C)C)cc3-c3[nH]c4c(F)cccc4c3[C@@H]12 | 31.2 (≈ 74.4 µM) | 31.2 (≈ 74.4 µM) | 62.5 (≈ 149 µM) | 7.8 (≈ 18.6 µM) | 31.2 (≈ 74.4 µM) | 15.6 (≈ 37.2 µM) | 62.5 (≈ 149 µM) |
| COC(=O)[C@]1(C)CCC[C@]2(C)c3ccc(C(C)C)cc3-c3[nH]c4ccc(Cl)cc4c3[C@@H]12 | 15.6 (≈ 35.8 µM) | > 100 | > 100 | 3.9 (≈ 8.95 µM) | 3.9 (≈ 8.95 µM) | 31.2 (≈ 71.6 µM) | > 100 |
| COC(=O)[C@]1(C)CCC[C@]2(C)c3ccc(C(C)C)cc3-c3[nH]c4c(Cl)cccc4c3[C@@H]12 | > 100 | > 100 | > 100 | 31.2 (≈ 71.6 µM) | 31.2 (≈ 71.6 µM) | > 100 | > 100 |
| COC(=O)[C@]1(C)CCC[C@]2(C)c3ccc(C(C)C)cc3-c3[nH]c4ccc(Br)cc4c3[C@@H]12 | 31.2 (≈ 64.9 µM) | > 100 | > 100 | 15.6 (≈ 32.5 µM) | 31.2 (≈ 64.9 µM) | 15.6 (≈ 32.5 µM) | > 100 |
| COC(=O)[C@]1(C)CCC[C@]2(C)c3ccc(C(C)C)cc3-c3[nH]c4c(Br)cccc4c3[C@@H]12 | > 100 | > 100 | > 100 | 62.5 (≈ 130 µM) | > 100 | 62.5 (≈ 130 µM) | > 100 |
| COC(=O)[C@]1(C)CCC[C@]2(C)c3ccc(C(C)C)cc3-c3[nH]c4ccc(OC)cc4c3[C@@H]12 | > 100 | 62.5 (≈ 145 µM) | > 100 | 62.5 (≈ 145 µM) | 31.2 (≈ 72.3 µM) | > 100 | > 100 |
| COC(=O)[C@]1(C)CCC[C@]2(C)c3ccc(C(C)C)cc3-c3[nH]c4c(OC)cccc4c3[C@@H]12 | > 100 | > 100 | > 100 | > 100 | 62.5 (≈ 145 µM) | > 100 | > 100 |
| CCOc1ccc2[nH]c3c(c2c1)[C@H]1[C@](C)(C(=O)OC)CCC[C@]1(C)c1ccc(C(C)C)cc1-3 | 62.5 (≈ 140 µM) | 62.5 (≈ 140 µM) | 62.5 (≈ 140 µM) | 62.5 (≈ 140 µM) | > 100 | 31.2 (≈ 70 µM) | > 100 |
| COC(=O)[C@]1(C)CCC[C@]2(C)c3ccc(C(C)C)cc3-c3[nH]c4ccc([N+](=O)[O-])cc4c3[C@@H]12 | 15.6 (≈ 34.9 µM) | 31.2 (≈ 69.9 µM) | 62.5 (≈ 140 µM) | 7.8 (≈ 17.5 µM) | 7.8 (≈ 17.5 µM) | 15.6 (≈ 34.9 µM) | > 100 |
| COC(=O)[C@]1(C)CCC[C@]2(C)c3ccc(C(C)C)cc3C(=O)C[C@@H]12 | > 100 | > 100 | > 100 | 31.2 (≈ 95 µM) | 31.2 (≈ 95 µM) | 62.5 (≈ 190 µM) | > 100 |
| NCC[C@H](O)C(=O)N[C@@H]1C[C@H](N)[C@@H](O[C@H]2O[C@H](CN)[C@@H](O)[C@H](O)[C@H]2O)[C@H](O)[C@H]1O[C@H]1O[C@H](CO)[C@@H](O)[C@H](N)[C@H]1O [AMIKACIN] | 1.9 (≈ 3.24 µM) | – | – | 0.9 (≈ 1.54 µM) | 0.9 (≈ 1.54 µM) | 0.9 (≈ 1.54 µM) | – |
| CC(=O)N1CCN(c2ccc(OCC3COC(Cn4ccnc4)(c4ccc(Cl)cc4Cl)O3)cc2)CC1 (configuration not stated) [KETOCONAZOLE] | – | 3.9 (≈ 7.34 µM) | 3.9 (≈ 7.34 µM) | – | – | – | 7.8 (≈ 14.7 µM) |
| COC(=O)[C@]1(C)CCC[C@]2(C)c3ccc(C(C)C)cc3CC[C@@H]12 [METHYL DEHYDROABIETATE] | > 100 | > 100 | > 100 | > 100 | 62.5 (≈ 199 µM) | > 100 | > 100 |
